For data set [1] the following is noted: in MeOH; cited from earlier work.
Data set [2] has as its system PC-3 cells. The experiment in a line: Phototoxicity, resazurin cell viability assay after 525 nm irradiation. The class given is cell-based. On the technique in general: The colour change of resazurin is a common sign of viable cells or microbes.
Data set [3] relates to HeLa cells. The experiment in a line: Phototoxicity, resazurin cell viability assay after 525 nm irradiation. It is filed as cell-based. An outline of the steps: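 HeLa, 2×10^4 per well in DMEM (2.5 % FBS), 21 h before dosing. Turn-off or turn-on peptide photosensitizers in water/12.5 % MeCN, 4.00–0.03 μm final, triplicate, 2 h. Irradiated at 525 nm by LED array, 69.4±0.6 W m−2 for 160 s, then 18 h. Resazurin fluorescence viability; IC50 by four-parameter variable-slope log(inhibitor)–response fit; untreated and vehicle controls; ≥2 independent experiments.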

As for `O=C([O-])c1c(Cl)c(Cl)c(Cl)c(Cl)c1-c1c2cc(I)c(=O)c(I)c-2oc2c(I)c([O-])c(I)cc12.[Na+].[Na+]` [rose bengal], in data set [1], the “Φ Δ of the reference photosensitizers” value is given as 0.76. For the compound `CCCCCCCCCCCCCCCC(=O)NCCCC[C@H](NC(=O)[C@H](CSCC(=O)NCc1cn(CCOc2ccc(C3=C4C(C)=C(I)C(C)=[N+]4[B-](F)(F)n4c(C)c(I)c(C)c43)cc2)nn1)NC(=O)c1ccc(-c2nnc(C)c3c2CCC(O)CCC3)cc1)C(=O)N[C@@H](CCCNC(=N)N)C(=O)N[C@@H](CCCNC(=N)N)C(=O)N[C@@H](CCCNC(=N)N)C(=O)N[C@@H](CCCNC(=N)N)C(N)=O` (stereo partly shown) [6ON, [TCO:Tz]‐C(2I‐BODIPY)‐K(PA)RRRR‐CONH2], in data set [2], the “OFF/ON ratio (IC50 6OFF / IC50 6ON)” value is given as 3.3 fold. Further, the “phototoxicity variation turn-off/turn-on (IC50 6OFF / IC50 6ON)” value in data set [3] is given as 3.8 fold. With Erythrosine B, in data set [1], the “Φ Δ of the reference photosensitizers” value is on record as 0.6.
